The values below come from ChEMBL document CHEMBL1141543, “Protective effect of nitronyl nitroxide-amino acid conjugates on liver ischemia-reperfusion induced injury in rats” (Bioorg Med Chem Lett, 2008).

Usually inhibition stands for the relative decrease from the control value, in per cent. The EC50 is the midpoint of the concentration-response curve. A higher EC50 goes with a need for much substance.

Structures are written as SMILES. Activity calls are given as the source filed them. The rule behind the calls is not given here.

Assay [1] concerns Aorta. Description: Nitric oxide radical scavenging activity in rat thoracic aorta assessed as inhibition of acteylcholine-induced vasorelaxation at 1 umol. In kind it is functional, tissue-based.
For assay [2], the system named is PC-12. Put plainly: Hydrogen peroxide radical scavenging activity in rat PC12 cells. In kind it is functional, cell-based. The essentials: (§1)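 PC12 rat pheochromocytoma cells exposed to NO, H2O2 or ·OH. Test compound given either as pre-incubation before radical exposure or as incubation after exposure. Cell survival read by MTT reduction, used as the index of radical scavenging.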

Assay [3] deals with Aorta. Put plainly: Nitric oxide radical scavenging activity in rat thoracic aorta assessed as inhibition of acteylcholine-induced vasorelaxation at 10 umol. In kind it is functional, tissue-based.
Assay [4] concerns Aorta. Put plainly: Nitric oxide radical scavenging activity in rat thoracic aorta assessed as inhibition of acteylcholine-induced vasorelaxation at 100 umol. In kind it is functional, tissue-based.
Assay [5] concerns PC-12. Description: Hydroxyl radical scavenging activity in rat PC12 cells. In kind it is functional, cell-based. In short, it runs like this: as §1
Assay [6] relates to PC-12. Description: Suppression of free radical-induced decrease in viability of rat PC12 cells. In kind it is functional, cell-based. In short, it runs like this: as §1
Assay [7] concerns PC-12. Put plainly: Nitric oxide radical scavenging activity in rat PC12 cells. In kind it is functional, cell-based. The essentials:
as §1

Assay [8] deals with Rattus norvegicus. Description: Protection against hepatic ischemia-reperfusion-induced injury assessed as effect on aspartate aminotransferase level in Wistar rat liver at 30 mg/kg. In kind it is functional. The essentials:
(§2)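 Male Wistar rats, liver ischemia 30 min then reperfusion 2 h under sodium pentobarbital anesthesia (80 mg/kg). Drug 30 mg/kg given 10 min before reperfusion and again 1 h into reperfusion; sham and I/R controls received saline. n = 8 per group (sham n = 4). Serum ALT and AST measured as liver function; blood frozen at -70 °C until analysis.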

The test system of assay [9] is Rattus norvegicus. Put plainly: Protection against hepatic ischemia-reperfusion-induced injury assessed as effect on malondialdehyde level in Wistar rat liver at 30 mg/kg. In kind it is functional. The essentials:
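Male Wistar rats given liver ischemia 30 min and reperfusion 2 h under pentobarbital anesthesia. Drug 30 mg/kg dosed 10 min before reperfusion and 1 h after it began; controls got saline. Liver frozen at -70 °C. MDA in liver mitochondria measured spectrophotometrically as thiobarbituric acid reactive substances (Buege and Aust method).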

For assay [10], the system named is Rattus norvegicus. Put plainly: Protection against hepatic ischemia-reperfusion-induced injury assessed as effect on alanine aminotransferase level in Wistar rat liver at 30 mg/kg. In kind it is functional. The essentials:
as §2

Turning to `CC1(C)N([O])C(c2ccc(OCC(=O)N[C@@H](CCCCN)C(=O)O)cc2)=[N+]([O-])C1(C)C`, the inhibition in [1] amounted to 24.8%; in assay [3] it was 60.7%; in assay [4], 85%. For the same compound, the concentration for a half-maximal effect (EC50) in assay [2] amounted to 26.8 µM; in [5], 92.7 µM; in assay [7], 85.5 µM. Moreover, the result in [6] was Active.
`CC1(C)N([O])C(c2ccc(OCC(=O)N[C@@H](CCCNC(=N)N)C(=O)O)cc2)=[N+]([O-])C1(C)C`: the Activity in assay [8] amounted to 510 U/L; in assay [9], 2.76 nmol/mg; in assay [10], 173 U/L. The inhibition in assay [1] stood at 28.7%; in [3], 74%; in assay [4], 98.9%. The EC50 in assay [2] was determined as 49 µM; in assay [5] it was 98.9 µM; in assay [7] it was 92.8 µM. Moreover, the outcome in assay [6] was Active.
In the case of `N=C(N)NCCC[C@H](N)C(=O)O` [ARGININE], the Activity in assay [8] came out at 789 U/L; in assay [9], 3.82 nmol/mg; in assay [10], 493 U/L.
